Measured values reported in PubChem BioAssay.
Records with an inconclusive call do not appear.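 How the source made its calls, unless noted: active means growth inhibition above 25% in both replicates, a cutoff set 3 SD above the mean; inconclusive means above 25% in only one replicate; inactive means the rest.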

Legend:
[1] = S. cerevisiae growth inhibition in permissive medium (OD615), pilot counter-assay for S. cerevisiae lifespan shortening project, permissive growth control (AID 705); details: OD615, 24 h, at 10 µM, active compounds read high
How it was run: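 System: Engineered DeaD yeast | Buffer or medium: SC raffinose/galactose permissive medium | Incubation: Cells pre-grown 4 h, then 24 h compound exposure, 30 °C humidified | Measured by: Absorbance (optical density) at 615 nm | Read-out: Reduction in yeast growth (OD615)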

[2] = S. cerevisiae growth inhibition in restrictive medium, OD615, pilot screen, restrictive growth control, yeast lifespan reduction project (AID 706;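 active means growth inhibition above a set limit, 3 SD over mean compound inhibition, in both replicates, cut at about 43% in these data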;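 further: modified DeaD lifespan yeast strain shifted to restrictive glucose medium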); details: OD615, 48 h, at 10 µM, active compounds read high
How it was run: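 Material: modified S. cerevisiae; Medium: glucose-based CSMM-D restrictive medium; Compound dosing: one concentration, 10 µM final, 0.25% DMSO; Incubation: 48 h compound exposure at 30 °C; Measured by: OD615.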

[3] = doxorubicin toxicity protection in MRP-1 cells – H69AR cells, CellTiter-Glo, duplicate, MRP-1 activator project, pilot screen (AID 807;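 active means viability increase at or above a cutoff of the median across tested compounds plus 3 SD, cut at about 8.5% in these data, passing the limit was not always enough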;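 further: compound pretreatment 18-22 h then 72 h combined with doxorubicin; 0% = doxorubicin alone and 100% = vehicle without doxorubicin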); details: H69AR viability with doxorubicin, CellTiter-Glo luminescence; at 10 µM; active compounds read high
[4] = viability of HCT116 without oncogenic beta-catenin – human colon tumor cells, pilot screen (AID 823;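 active means cell viability at or below a set limit in both duplicate runs, the limit being the all-compound median minus 4 SD, cut at about 23% in these data, passing the limit was not always enough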;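 further: 0% = wells killed by 20 µM Hyamine and 100% = untreated DMSO cell wells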); details: HCT116 beta-catenin knockout viability, CellTiter-Glo, 60 h; at 10 µM; active compounds read low
[5] = viability of PTEN-null HCT116 cells – cell-based, HCT116 clonal line, CellTiter-Glo, pilot screen (AID 824;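 active means viability at or below 27.92% in each of two runs, the all-compound median minus 4 SD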;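 further: 0% = 20 µM Hyamine control and 100% = vehicle cell control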); details: HCT116 PTEN-deleted viability, 60 h, at 10 µM, active compounds read low
[6] = RAM pathway blockade in budding yeast – dse1pr::URA3 reporter, 5-FOA selection, pilot screen (AID 869;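 active means inhibition over a set limit, the all-compound mean plus 3 SD, in both replicate runs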;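 further: 0% = DMSO wells with no growth and 100% = 10 µM 1-NA-PP1 with full growth; RAM network block rescues cells from 5-FOA so hits raise OD615 growth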); details: S. cerevisiae dse1pr::URA3 5-FOA growth, OD615, 2 d; at 10 µM; active compounds read high; strain carries analog-sensitive mutant Cbk1 kinase
[7] = RAM signaling pathway blockade in yeast – S. cerevisiae, Pdr1DBD-CYC8 efflux-inhibited sensitized strain, primary screen (AID 1298;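 active means RAM network inhibition above 8.4% in each of two replicates, 3 SD over the compound average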;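 further: 0% = DMSO untreated cells without growth and 100% = 10 µM 1-NA-PP1 full growth; higher means more yeast growth rescued from 5-FOA killing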); details: S. cerevisiae cbk1-as DSE1-URA3 strain, 5-FOA growth OD615, 2 d; at 50 µM; active compounds read high

COc1ccc(C2CC(c3cccc(OC)c3)n3nc(N)nc3N2)cc1 (configuration not stated)
inactive: growth inhibition [1] -5.42% | growth inhibition [2] 9.84% | viability increase [3] 1.37% | viability [4] 100% | viability [5] 92.7% | inhibition [6] 2.04% | RAM network inhibition [7] -1.58%

O=C(NCC1COc2ccccc2O1)C1CCCN(S(=O)(=O)c2cccc3cccnc23)C1 (configuration not stated)
inactive: growth inhibition [1] -2.58% | growth inhibition [2] -19.5% | viability increase [3] 0.43% | viability [4] 71.8% | viability [5] 72.9% | inhibition [6] 2.7% | RAM network inhibition [7] 3.24%

CCSc1nnc(Cc2cc(=O)[nH]c(=O)[nH]2)n1-c1cccc(C)c1
inactive: growth inhibition [1] -8.16% | growth inhibition [2] -4.58% | viability increase [3] -1.79% | viability [4] 105% | viability [5] 94.3% | inhibition [6] 1.77% | RAM network inhibition [7] 0.26%

Cn1c(=NC(=O)c2ccco2)sc2cccc(F)c21
inactive: growth inhibition [1] -12.6% | growth inhibition [2] -1.11% | viability increase [3] -7.04% | viability [4] 80.9% | viability [5] 78.4% | inhibition [6] 2.1% | RAM network inhibition [7] 6.79%

O=NC1=C(c2c(O)[nH]c3ccccc23)CCCC1
inactive: growth inhibition [1] -3.26% | growth inhibition [2] -12% | viability increase [3] -5.46% | viability [4] 91% | viability [5] 93.9% | inhibition [6] 1.6% | RAM network inhibition [7] 4.71%

COC(=O)c1ccc(N=c2sc(C(=O)OC)cc(=O)n2C)cc1
inactive: growth inhibition [1] -4.13% | growth inhibition [2] -3.27% | viability increase [3] -5.93% | viability [4] 71.2% | viability [5] 62.5% | inhibition [6] 0.495% | RAM network inhibition [7] 3.85%

COc1ccccc1OCc1nc(C#N)c(N2CC(C)CC(C)C2)o1 (configuration not stated)
inactive: growth inhibition [1] -10.7% | growth inhibition [2] -24.8% | viability increase [3] -2.5% | viability [4] 71.7% | viability [5] 72.9% | inhibition [6] 1.48% | RAM network inhibition [7] 9.85%

O=C(CCCOc1ccc(Cl)cc1)N1CCCCC1
inactive: growth inhibition [1] -13.2% | growth inhibition [2] -11.9% | viability increase [3] 3.35% | viability [4] 96.1% | viability [5] 96.8% | inhibition [6] 0.44% | RAM network inhibition [7] -0.78%

CN(CCCNC(=O)C1CCC(=O)N1Cc1ccc(F)cc1)c1ccccc1 (configuration not stated)
inactive: growth inhibition [1] 4.99% | growth inhibition [2] -8.76% | viability increase [3] -1.51% | viability [4] 95.5% | viability [5] 90.5% | inhibition [6] 0.54% | RAM network inhibition [7] 0.72%

CCN1C(=O)c2ccccc2S(=O)c2ccc(C(=O)NCc3ccccn3)cc21 (configuration not stated)
inactive: growth inhibition [1] -1.77% | growth inhibition [2] -3.51% | viability increase [3] -0.87% | viability [4] 105% | viability [5] 95.7% | inhibition [6] 1.95% | RAM network inhibition [7] -2.39%

Cc1ccc(C(=O)N2CCN(c3ccccc3)CC2)cc1C
inactive: growth inhibition [1] 3.37% | growth inhibition [2] 8.08% | viability increase [3] 0.84% | viability [4] 101% | viability [5] 97.7% | inhibition [6] 0.13% | RAM network inhibition [7] 2.03%

CSCCC(NC(=O)c1c(C)oc2c1CCCC2)C(=O)O (configuration not stated)
inactive: growth inhibition [1] -2.84% | growth inhibition [2] -12.1% | viability increase [3] -0.78% | viability [4] 98.5% | viability [5] 95.9% | inhibition [6] 1.46% | RAM network inhibition [7] 0.21%

COc1ccc(OCc2nnc3n2N=C(c2ccc(C)cc2)CS3)cc1
inactive: growth inhibition [1] -3.36% | growth inhibition [2] -2.56% | viability increase [3] 2.3% | viability [4] 95.4% | viability [5] 82.1% | inhibition [6] 1.57% | RAM network inhibition [7] 2.58%

CC1Cc2ccccc2N1C(=O)c1cnc2n(c1=O)CCS2 (configuration not stated)
inactive: growth inhibition [1] -2.36% | growth inhibition [2] -4.37% | viability increase [3] -0.53% | viability [4] 94.4% | viability [5] 98.9% | inhibition [6] -0.135% | RAM network inhibition [7] 2.13%

CCc1ccc(C2CC(c3cccc(Cl)c3)n3nc(N)nc3N2)cc1 (configuration not stated)
inactive: growth inhibition [1] -3.09% | growth inhibition [2] 10.4% | viability increase [3] -3.92% | viability [4] 71.5% | viability [5] 65.6% | inhibition [6] 2.25% | RAM network inhibition [7] 9.11%

CCCCN(C)C(=O)C(Cc1ccccc1)NS(=O)(=O)c1ccc2c(c1)CCC(=O)N2 (configuration not stated)
inactive: growth inhibition [1] -18.6% | growth inhibition [2] -11.7% | viability increase [3] -2.47% | viability [4] 89.5% | viability [5] 90.2% | inhibition [6] 1.44% | RAM network inhibition [7] 6.27%

O=C(Nn1c(=S)[nH]c2ccccc2c1=O)c1ccncc1
inactive: growth inhibition [1] 6.51% | growth inhibition [2] -5.44% | viability increase [3] -2.87% | viability [4] 91.9% | viability [5] 90.5% | inhibition [6] 1.75% | RAM network inhibition [7] 4.74%

CCC1Oc2ccccc2N(CC(=O)NCCCN2CCOCC2)C1=O (configuration not stated)
inactive: growth inhibition [1] -2.59% | growth inhibition [2] 4.67% | viability increase [3] -1.49% | viability [4] 109% | viability [5] 105% | inhibition [6] 1.29% | RAM network inhibition [7] 0.62%

Cc1nc2ccccc2c2oc(C(=O)N3CCc4ccccc4C3)cc12
inactive: growth inhibition [1] -17.8% | growth inhibition [2] -23.5% | viability increase [3] -3.07% | viability [4] 73.1% | viability [5] 72.5% | inhibition [6] 1.98% | RAM network inhibition [7] 3.91%

COc1ccc(CNC(=O)CCS(=O)(=O)c2cccc3nonc23)cc1
inactive: growth inhibition [1] -4.22% | growth inhibition [2] -26.3% | viability increase [3] -2.89% | viability [4] 95.8% | viability [5] 100% | inhibition [6] 1.94% | RAM network inhibition [7] 6.09%

c1csc(Cc2nc3ccccc3[nH]2)c1
inactive: growth inhibition [1] -8.51% | growth inhibition [2] -11.8% | viability increase [3] 0.14% | viability [4] 97.8% | viability [5] 100% | inhibition [6] 2.71% | RAM network inhibition [7] -0.01%

COc1cccc(C(c2sc3ncnn3c2O)N2CCN(C(=O)c3ccco3)CC2)c1 (configuration not stated)
inactive: growth inhibition [1] -11.1% | growth inhibition [2] -5.93% | viability increase [3] 0.76% | viability [4] 104% | viability [5] 101% | inhibition [6] 0.91% | RAM network inhibition [7] 2.1%

COc1ccc(CNC(=O)CS(=O)Cc2nc(-c3ccc(C)cc3)oc2C)cc1 (configuration not stated)
inactive: growth inhibition [1] -5.34% | growth inhibition [2] 0.735% | viability increase [3] -2.44% | viability [4] 86.9% | viability [5] 93.4% | inhibition [6] 1.39% | RAM network inhibition [7] 5.95%

CCN(Cc1ccccc1)C(=O)CSc1nc(C)cc(C)c1C#N
inactive: growth inhibition [1] -12.8% | growth inhibition [2] -2.79% | viability increase [3] 4.58% | viability [4] 104% | viability [5] 87.3% | inhibition [6] 2.48% | RAM network inhibition [7] 0.99%

COC(=O)c1ccc(-c2nc(-c3ccc(Br)o3)no2)cc1
inactive: growth inhibition [1] -14% | growth inhibition [2] -20.4% | viability increase [3] 3.93% | viability [4] 103% | viability [5] 87.4% | inhibition [6] 2.63% | RAM network inhibition [7] 1.84%

CNc1nc(C)nc(-c2ccccc2O)n1
inactive: growth inhibition [1] -3.62% | growth inhibition [2] 7.31% | viability increase [3] -0.19% | viability [4] 98.5% | viability [5] 92.8% | inhibition [6] 0.84% | RAM network inhibition [7] 4.49%

Cc1sc2nc(CSc3nnc(Cc4cccs4)n3C3CCCCC3)[nH]c(=O)c2c1C
inactive: growth inhibition [1] 10.9% | growth inhibition [2] 27.6% | viability increase [3] 3.27% | viability [4] 92.8% | viability [5] 90% | inhibition [6] 3.25% | RAM network inhibition [7] 4.25%

C=CCn1c(SCC(=O)N2CCN(c3ccc(F)cc3)CC2)nnc1-c1ccco1
inactive: growth inhibition [1] 3.6% | growth inhibition [2] 1.48% | viability increase [3] -2.41% | viability [4] 60.7% | viability [5] 73.1% | inhibition [6] 1.71% | RAM network inhibition [7] 11.3%

O=C(c1ccc(CS(=O)(=O)c2c(Cl)cccc2Cl)o1)N1CCN(c2ccccn2)CC1
inactive: growth inhibition [1] -4.86% | growth inhibition [2] -8.68% | viability increase [3] -3.07% | viability [4] 97.8% | viability [5] 93.1% | inhibition [6] -0.07% | RAM network inhibition [7] 3.34%

CCOc1ccc(N(CC(=O)NC2CCCC2)S(=O)(=O)c2c(C)noc2C)cc1
inactive: growth inhibition [1] -12.7% | growth inhibition [2] -2.85% | viability increase [3] -2.27% | viability [4] 97.4% | viability [5] 94.9% | inhibition [6] 3.61% | RAM network inhibition [7] 8.02%

CCOC(=O)Cn1c(=O)oc2cc(S(=O)(=O)N3CCCc4ccccc43)ccc21
inactive: growth inhibition [1] -8.26% | growth inhibition [2] -5.77% | viability increase [3] -1.08% | viability [4] 88.2% | viability [5] 96% | inhibition [6] 2.77% | RAM network inhibition [7] 6.73%

COc1cccc(CNC(=O)c2cc3ccccn3n2)c1
inactive: growth inhibition [1] -1.27% | growth inhibition [2] -6.35% | viability increase [3] -2.27% | viability [4] 106% | viability [5] 96.8% | inhibition [6] 1.33% | RAM network inhibition [7] -0.11%

Cn1cc(S(=O)(=O)N2CCN(Cc3ccccc3)CC2)c(=O)n(C)c1=O
inactive: growth inhibition [1] -11.9% | growth inhibition [2] -10.5% | viability increase [3] -0.5% | viability [4] 95.2% | viability [5] 95.5% | inhibition [6] 0.755% | RAM network inhibition [7] -0.22%

Cc1cc(=S)n(-c2ccccc2)n1C
inactive: growth inhibition [1] 1.78% | growth inhibition [2] 7.75% | viability increase [3] -0.34% | viability [4] 102% | viability [5] 95.4% | inhibition [6] 1.21% | RAM network inhibition [7] 0.45%

O=C(CN1CCN(Cc2ccc(F)cc2)C1=O)NCc1cccs1
inactive: growth inhibition [1] -6.23% | growth inhibition [2] -1.7% | viability increase [3] 1.33% | viability [4] 99.5% | viability [5] 94.1% | inhibition [6] 0.97% | RAM network inhibition [7] 2.12%

Cc1ccc2c(c1)C(c1ccccc1)N(C(=O)c1ccc(Br)o1)CC(=O)N2 (configuration not stated)
inactive: growth inhibition [1] -8.12% | growth inhibition [2] -8.66% | viability increase [3] -3.95% | viability [4] 76.4% | viability [5] 77.9% | inhibition [6] -0.275% | RAM network inhibition [7] 2.72%
